Where “and” joins values, the source holds several entries; their conditions need not be identical. Equal values may be shown once. Entries after “also recorded” stand apart in the source; their conditions may differ. Read-outs that look alike come from different tables or passages of the source.
Legend:
[1] = test system: mCRPC; details: SWITCH phase 2 crossover study; cited from earlier work
[2] = Phase 1b/2a safety: treatment-related adverse events; type: in vivo, human
In short: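 Open-label, multicenter phase 1b/2 trial in progressive mCRPC patients resistant to abiraterone and/or enzalutamide. Test compound was given orally once daily, starting at 36 mg, with 3+3 escalation up to 144 mg daily. Expansion cohorts received 48 or 96 mg daily. All patients took enzalutamide 160 mg daily, with a 14-day enzalutamide lead-in if not already on it. Cycles were 28 days. Adverse events were graded by CTC v4.0, with assessments weekly in cycles 1–2, every 2 weeks in cycle 3, then every 4 weeks.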

[3] = test system: metastatic castration-resistant prostate cancer (mCRPC); type: in vivo, human
[4] = test system: BET inhibitor target genes MYC, IL-8, CCR1, GPR183, IL1RN; assay: Whole blood RNA expression of BET inhibitor target genes; type: in vivo, human
In short: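 mCRPC patients received the oral test compound once daily plus enzalutamide 160 mg daily. Whole blood RNA was sampled pre-dose and 2, 4, 6 and 24 h after the cycle 1 day 1 dose. Panel: MYC, IL-8, CCR1, GPR183, HEXIM1, IL1RN. Expression change was correlated with parent plus active metabolite exposure: AUC0–2 for MYC and GPR183, AUC0–4 for CCR1, IL1RN and IL-8. Exposure was measured by plasma LC/MS/MS.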

[5] = test system: MYC and AR-signaling; assay: RNA-seq gene set enrichment analysis of paired metastatic tumor biopsies; type: in vivo, human; details: four patients, with enzalutamide, median eight weeks of treatment

SMILES: C[C@]12CC[C@H](O)CC1=CC[C@@H]1[C@@H]2CC[C@]2(C)C(c3cccnc3)=CC[C@@H]12 [abiraterone]
- Median PFS, second line [1]: 1.7 months

SMILES: CNc1nc2ncc(-c3c(C)noc3C)cc2n1Cc1ccccc1 [ZEN-3694]
- Treatment-related AE all grades, patients: Fatigue ([2]; 36mg QD n=4): 1
- Treatment-related AE all grades, patients: Visual symptoms ([2]; 36mg QD n=4): 3
- Treatment-related AE all grades, patients: Weight loss & Abnormal WL ([2]; 36mg QD n=4): 1
- Treatment-related AE all grades, patients: Constipation ([2]; 48 mg QD n=21): 1
- Treatment-related AE all grades, patients: Decreased Appetite ([2]; 48 mg QD n=21): 2
- Treatment-related AE all grades, patients: Dysgeusia ([2]; 48 mg QD n=21): 2
- Treatment-related AE all grades, patients: Dyspepsia ([2]; 48 mg QD n=21): 1
- Treatment-related AE all grades, patients: Fatigue ([2]; 48 mg QD n=21): 8
- Treatment-related AE all grades, patients: Nausea ([2]; 48 mg QD n=21): 7
- Treatment-related AE all grades, patients: Photopsia ([2]; 48 mg QD n=21): 1
- Treatment-related AE all grades, patients: Photosensitivity ([2]; 48 mg QD n=21): 2
- Treatment-related AE all grades, patients: Rash maculopapular ([2]; 48 mg QD n=21): 3
- Treatment-related AE all grades, patients: Thrombocytopenia ([2]; 48 mg QD n=21): 1
- Treatment-related AE all grades, patients: Visual symptoms ([2]; 48 mg QD n=21): 12
- Treatment-related AE all grades, patients: Vomiting ([2]; 48 mg QD n=21): 1
- Treatment-related AE all grades, patients: Decreased Appetite ([2]; 72mg QD n=6): 1
- Treatment-related AE all grades, patients: Diarrhea ([2]; 72mg QD n=6): 1
- Treatment-related AE all grades, patients: Dizziness ([2]; 72mg QD n=6): 1
- Treatment-related AE all grades, patients: Dysgeusia ([2]; 72mg QD n=6): 0
- Treatment-related AE all grades, patients: Fatigue ([2]; 72mg QD n=6): 2
- Treatment-related AE all grades, patients: Nausea ([2]; 72mg QD n=6): 3
- Treatment-related AE all grades, patients: Taste disorder ([2]; 72mg QD n=6): 1
- Treatment-related AE all grades, patients: Thrombocytopenia ([2]; 72mg QD n=6): 2
- Treatment-related AE all grades, patients: Visual symptoms ([2]; 72mg QD n=6): 6
- Treatment-related AE all grades, patients: Weight loss & Abnormal WL ([2]; 72mg QD n=6): 1
- Treatment-related AE all grades, patients: Blood creatinine Increased ([2]; 96mg QD n=31): 3
- Treatment-related AE all grades, patients: Constipation ([2]; 96mg QD n=31): 3
- Treatment-related AE all grades, patients: Decreased Appetite ([2]; 96mg QD n=31): 10
- Treatment-related AE all grades, patients: Diarrhea ([2]; 96mg QD n=31): 5
- Treatment-related AE all grades, patients: Dizziness ([2]; 96mg QD n=31): 3
- Treatment-related AE all grades, patients: Dysgeusia ([2]; 96mg QD n=31): 10
- Treatment-related AE all grades, patients: Dyspepsia ([2]; 96mg QD n=31): 2
- Treatment-related AE all grades, patients: Fatigue ([2]; 96mg QD n=31): 13
- Treatment-related AE all grades, patients: Nasal congestion ([2]; 96mg QD n=31): 3
- Treatment-related AE all grades, patients: Nausea ([2]; 96mg QD n=31): 17
- Treatment-related AE all grades, patients: Photopsia ([2]; 96mg QD n=31): 3
- Treatment-related AE all grades, patients: Photosensitivity ([2]; 96mg QD n=31): 3
- Treatment-related AE all grades, patients: Rash ([2]; 96mg QD n=31): 3
- Treatment-related AE all grades, patients: Rash maculopapular ([2]; 96mg QD n=31): 1
- Treatment-related AE all grades, patients: Taste disorder ([2]; 96mg QD n=31): 3
- Treatment-related AE all grades, patients: Thrombocytopenia ([2]; 96mg QD n=31): 6
- Treatment-related AE all grades, patients: Vision blurred ([2]; 96mg QD n=31): 2
- Treatment-related AE all grades, patients: Visual symptoms ([2]; 96mg QD n=31): 17
- Treatment-related AE all grades, patients: Vomiting ([2]; 96mg QD n=31): 3
- Treatment-related AE all grades, patients: Weight loss & Abnormal WL ([2]; 96mg QD n=31): 3
- Dose-limiting toxicity ([2]; 96 mg/day dose level, Grade 3 nausea, cycle 1): One patient
- Treatment-related AE all grades, patients: Decreased Appetite ([2]; 120mg QD N=4): 3
- Treatment-related AE all grades, patients: Dysgeusia ([2]; 120mg QD N=4): 1
- Treatment-related AE all grades, patients: Fatigue ([2]; 120mg QD N=4): 3
- Treatment-related AE all grades, patients: Nausea ([2]; 120mg QD N=4): 3
- Treatment-related AE all grades, patients: Vision blurred ([2]; 120mg QD N=4): 1
- Treatment-related AE all grades, patients: Visual symptoms ([2]; 120mg QD N=4): 4
- Treatment-related AE all grades, patients: Vomiting ([2]; 120mg QD N=4): 1
- Treatment-related AE all grades, patients: Weight loss & Abnormal WL ([2]; 120mg QD N=4): 1
- Patients requiring dose reduction and/or discontinuation ([2]; 120 mg/day): 75%
- Treatment-related AE all grades, patients: Decreased Appetite ([2]; 144mg QD N=3): 2
- Treatment-related AE all grades, patients: Dysgeusia ([2]; 144mg QD N=3): 3
- Treatment-related AE all grades, patients: Fatigue ([2]; 144mg QD N=3): 1
- Treatment-related AE all grades, patients: Nausea ([2]; 144mg QD N=3): 2
- Treatment-related AE all grades, patients: Rash maculopapular ([2]; 144mg QD N=3): 1
- Treatment-related AE all grades, patients: Thrombocytopenia ([2]; 144mg QD N=3): 1
- Treatment-related AE all grades, patients: Visual symptoms ([2]; 144mg QD N=3): 2
- Treatment-related AE all grades, patients: Weight loss & Abnormal WL ([2]; 144mg QD N=3): 2
- Patients requiring dose reduction and/or discontinuation ([2]; 144 mg/day): 100%
- Treatment-related AE all grades, patients: Blood creatinine Increased ([2]; 6Dmg QD n=6): 2
- Treatment-related AE all grades, patients: Decreased Appetite ([2]; 6Dmg QD n=6): 2
- Treatment-related AE all grades, patients: Dysgeusia ([2]; 6Dmg QD n=6): 0
- Treatment-related AE all grades, patients: Fatigue ([2]; 6Dmg QD n=6): 1
- Treatment-related AE all grades, patients: Nausea ([2]; 6Dmg QD n=6): 2
- Treatment-related AE all grades, patients: Taste disorder ([2]; 6Dmg QD n=6): 1
- Treatment-related AE all grades, patients: Thrombocytopenia ([2]; 6Dmg QD n=6): 1
- Treatment-related AE all grades, patients: Visual symptoms ([2]; 6Dmg QD n=6): 4
- Treatment-related AE all grades, patients: Blood creatinine Increased ([2]; TOTAL n=75): 5 (6.7) n (%)
- Treatment-related AE all grades, patients: Constipation ([2]; TOTAL n=75): 4 (5.3) n (%)
- Treatment-related AE all grades, patients: Decreased Appetite ([2]; TOTAL n=75): 20 (26.7) n (%)
- Treatment-related AE all grades, patients: Diarrhea ([2]; TOTAL n=75): 6(8) n (%)
- Treatment-related AE all grades, patients: Dizziness ([2]; TOTAL n=75): 4 (5.3) n (%)
- Treatment-related AE all grades, patients: Dysgeusia ([2]; TOTAL n=75): 16 (21.3) n (%)
- Treatment-related AE all grades, patients: Dyspepsia ([2]; TOTAL n=75): 3(4) n (%)
- Treatment-related AE all grades, patients: Fatigue ([2]; TOTAL n=75): 29 (38.7) n (%)
- Treatment-related AE all grades, patients: Nasal congestion ([2]; TOTAL n=75): 3(4) n (%)
- Treatment-related AE all grades, patients: Nausea ([2]; TOTAL n=75): 34 (45.3) n (%)
- Treatment-related AE all grades, patients: Photopsia ([2]; TOTAL n=75): 4 (5.3) n (%)
- Treatment-related AE all grades, patients: Photosensitivity ([2]; TOTAL n=75): 5 (6.7) n (%)
- Treatment-related AE all grades, patients: Rash ([2]; TOTAL n=75): 3(4) n (%)
- Treatment-related AE all grades, patients: Rash maculopapular ([2]; TOTAL n=75): 5 (6.7) n (%)
- Treatment-related AE all grades, patients: Taste disorder ([2]; TOTAL n=75): 5 (6.7) n (%)
- Treatment-related AE all grades, patients: Thrombocytopenia ([2]; TOTAL n=75): 11 (14.7) n (%)
- Treatment-related AE all grades, patients: Vision blurred ([2]; TOTAL n=75): 3(4) n (%)
- Treatment-related AE all grades, patients: Visual symptoms ([2]; TOTAL n=75): 48 (64) n (%)
- Treatment-related AE all grades, patients: Vomiting ([2]; TOTAL n=75): 5 (6.7) n (%)
- Treatment-related AE all grades, patients: Weight loss & Abnormal WL ([2]; TOTAL n=75): 8(10.7) n (%)
- Maximum tolerated dose ([2]; ZEN-3694 36 to 144 mg daily with enzalutamide 160 mg daily): without reaching an MTD; also recorded: not reached
- Patients requiring dose reduction and/or treatment discontinuation due to adverse events ([2]; all dose levels, 24/75): 32%
- Patients with Grade ≥ 3 treatment-related adverse event ([2]; all dose levels, n=75, with enzalutamide): 18.7%
- Patients requiring dose reduction and/or discontinuation ([2]; doses from 36 mg – 96 mg/day): 10%−35%
- Recommended phase 2 dose ([2]; in combination with enzalutamide): 96 mg/day
- Grade ≥ 3 nausea ([2]; n=75, with enzalutamide): 4%
- Patients discontinued for adverse event ([2]; nine patients): 12%
- Patients remaining on treatment without progression at data cut-off ([3]; 7 patients): 9%
- Patients on treatment greater than 24 months without progression ([3]; four patients): 5%
- Median time to progression (TTP) ([3]; higher canonical AR transcriptional activity in baseline biopsy): 19 weeks
- Composite median radiographic or clinical progression-free survival ([3]; overall cohort): 5.5 months
- Median radiographic progression-free survival (rPFS) ([3]; overall cohort, with enzalutamide): 9.0 months and 9 months
- Median rPFS ([3]; patients that had progressed on abiraterone): 7.8 months
- Median rPFS ([3]; primary resistance to prior first-line AR targeted therapy, progression within 6 months, N = 12): 10.6 months
- Composite median PFS ([3]; primary resistance, progression within 16 weeks, N = 5): 10.6 months
- Composite median radiographic or clinical progression-free survival ([3]; prior progression on abiraterone): 5.5 months
- Median rPFS ([3]; radiographic progression at study entry): 7.8 months
- Median rPFS ([3]; serum PSA consistently rose beyond 12 weeks, N = 21): 7.2 months
- Median rPFS ([3]; tumors with high AR activity): 4.3 months
- Median rPFS ([3]; tumors with low AR score): 10.4 months
- Median TTP ([3]; without aggressive variant clinical features, p = 0.24): 5.5 months
- Mean difference in whole blood RNA expression of BETi targets ([4]; 4 hours post-ZEN-3694 dose, p ≤ 0.0001): up to 4 fold
- Decrease in whole blood mRNA levels of BET inhibitor target genes MYC, IL-8, CCR1, GPR183, IL1RN ([4]; dose-dependent, post-C1D1 dose): 2–4 fold
- Dose level at which decrease in BET inhibitor target gene expression plateaus ([4]; in vivo): ≥ 96 mg
- Duration of decrease in whole blood mRNA levels of BET inhibitor target genes ([4]; in vivo): at least 8 hours
- Gene set enrichment, on-treatment versus baseline tumor biopsies [5]: down-regulation of expression of MYC and AR-signaling

Reference: publication PMC7572827 (Clinical cancer research : an official journal of the …, 2020)
